Results on 13 compounds are retold here after ChEMBL document CHEMBL3085645, “Design, synthesis and biological evaluation of phosphorodiamidate prodrugs of antiviral and anticancer nucleosides” (Eur J Med Chem, 2013).

In data set [1] the test system is Hepatitis C virus. Kind of data set: Antiviral activity against Hepatitis C virus genotype 1b infected in human HuH7 cells assessed as inhibition of viral replication. Format: functional, organism-based, Hepacivirus hominis.
Data set [2] deals with Huh-7. Kind of data set: Cytotoxicity against human HuH7 cells. Format: cell-based.
Data set [3] has as its system Human immunodeficiency virus 2. In words: Antiviral activity against HIV2 ROD infected in human CEM cells assessed as virus-induced giant cell formation after 4 days by microscopic analysis. Format: functional, organism-based. To be noted: Human immunodeficiency virus 2, ISOLATE ROD, CCRF-CEM, 96 h. A digest of the protocol: (§1)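 CEM cells (∼3 × 10^5 cells/cm3) infected with 100 CCID50/mL of HIV-1(IIIB) or HIV-2(ROD), seeded into wells with compound dilutions. Giant cell formation examined microscopically after 4 days at 37 °C.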

The subject of data set [4] is L1210. In words: Cytostatic activity against mouse L1210 cells assessed as growth inhibition after 2 days by particle counting analysis. The note with it: L1210, 48 h. Format: functional, cell-based. A digest of the protocol: (§2)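 Tumor cells seeded and exposed to a range of compound concentrations. Cell number counted with a particle counter after 2 days (L1210, L1210/TK) or 3 days (CEM, CEM/TK, HeLa, HeLa TK, Caco-2, Colo-320).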

For data set [5], the system named is CCRF-CEM. Kind of data set: Cytotoxicity against human CEM cells. Format: cell-based.
In data set [6] the test system is CCRF-CEM. Kind of data set: Cytostatic activity against human CEM cells assessed as growth inhibition after 3 days by particle counting analysis. The note with it: 72 h. Format: functional, cell-based. A digest of the protocol:
as §2

The subject of data set [7] is HeLa. In words: Cytostatic activity against human HeLa cells assessed as growth inhibition after 3 days by particle counting analysis. Format: functional, cell-based. The note with it: 72 h. In a few lines:
as §2

Data set [8] relates to Human immunodeficiency virus 1. Kind of data set: Antiviral activity against HIV1 3B infected in human CEM cells assessed as virus-induced giant cell formation after 4 days by microscopic analysis. To be noted: Human immunodeficiency virus 1, 3B, CCRF-CEM, 96 h. The data set is classed as functional, organism-based. In a few lines:
as §1

The test system of data set [9] is Felid alphaherpesvirus 1. In words: Antiviral activity against Feline herpesvirus infected in cat CRFK cells assessed as inhibition of virus-induced cytopathicity. To be noted: Felid alphaherpesvirus 1, CRFK. The data set is classed as functional, organism-based.
Data set [10] relates to Human alphaherpesvirus 1. In words: Antiviral activity against Herpes simplex virus 1 KOS infected in HEL cells assessed as inhibition of virus-induced cytopathicity. To be noted: Human alphaherpesvirus 1, KOS. Format: functional, organism-based. In general terms: Damage to the host cells serves as the signal in cytopathic effect assays.
In data set [11] the test system is HeLa. In words: Cytostatic activity against thymidine kinase-deficient human HeLa cells assessed as growth inhibition after 3 days by particle counting analysis. Format: functional, cell-based. To be noted: 72 h. A digest of the protocol:
as §2

A short description of data set [12]: Cytotoxicity against HEL cells. Format: cell-based. The note with it: human.
The subject of data set [13] is Human alphaherpesvirus 2. Kind of data set: Antiviral activity against Herpes simplex virus 2 G infected in HEL cells assessed as inhibition of virus-induced cytopathicity. Format: functional, organism-based. The note with it: Human alphaherpesvirus 2, strain G.
Data set [14] deals with Human alphaherpesvirus 1. Kind of data set: Antiviral activity against acyclovir-resistant thymidine kinase-deficient Herpes simplex virus 1 KOS infected in HEL cells assessed as inhibition of virus-induced cytopathicity. The data set is classed as functional, organism-based. To be noted: Human alphaherpesvirus 1, KOS.
In data set [15] the test system is CCRF-CEM. Kind of data set: Cytostatic activity against thymidine kinase-deficient human CEM cells assessed as growth inhibition after 3 days by particle counting analysis. To be noted: 72 h. The data set is classed as functional, cell-based. In a few lines: as §2
The subject of data set [16] is Caco-2. In words: Cytostatic activity against human Caco2 cells assessed as growth inhibition after 3 days by particle counting analysis. Format: functional, cell-based. To be noted: Caco-2, 72 h. A digest of the protocol: as §2
Data set [17] deals with L1210. In words: Cytostatic activity against thymidine kinase-deficient mouse L1210 cells assessed as growth inhibition after 2 days by particle counting analysis. Format: functional, cell-based. The note with it: L1210, 48 h. In a few lines: as §2
Data set [18] deals with COLO 320. In words: Cytostatic activity against human COLO320 cells assessed as growth inhibition after 3 days by particle counting analysis. To be noted: COLO 320, 72 h. Format: functional, cell-based. In a few lines: as §2

`CCOc1nc(N)nc2c1ncn2[C@@H]1O[C@H](COP(=O)(N[C@@H](C)C(=O)OCC(C)(C)C)N[C@@H](C)C(=O)OCC(C)(C)C)[C@@H](O)[C@@]1(C)F`: the EC50 in data set [1] (Huh-7, read-out: EC50) turned out to be 0.05 µM. In data set [2] (human, huh-7, read-out: CC50), the CC50 came to 73 µM.

For `CCOc1nc(N)nc2c1ncn2[C@@H]1O[C@H](COP(=O)(N[C@H](C)C(=O)OCC(C)(C)C)N[C@H](C)C(=O)OCC(C)(C)C)[C@@H](O)[C@@]1(C)F`, the EC50 in data set [1] (Huh-7, read-out: EC50) stood at 0.23 µM. In [2] (human, huh-7, read-out: CC50), the CC50 is above 100 µM.

With `C[C@H](NP(=O)(N[C@@H](C)C(=O)OCc1ccccc1)OC[C@@]1(N=[N+]=[N-])O[C@@H](n2ccc(=O)[nH]c2=O)[C@H](O)[C@@H]1O)C(=O)OCc1ccccc1`, in data set [1] (Huh-7, read-out: EC50), the EC50 is above 40 µM. In addition, in [2] (human, huh-7, read-out: CC50), the CC50 was above 100 µM.

Turning to `C[C@H](NP(=O)(N[C@@H](C)C(=O)OCC(C)(C)C)OC[C@@]1(N=[N+]=[N-])O[C@@H](n2ccc(=O)[nH]c2=O)[C@H](O)[C@@H]1O)C(=O)OCC(C)(C)C`, in data set [1] (Huh-7, read-out: EC50), the EC50 was 22 µM. In addition, the CC50 in [2] (human, huh-7, read-out: CC50) is above 100 µM.

Turning to `C[C@H](NP(=O)(N[C@@H](C)C(=O)OCc1ccccc1)OC[C@@]1(N=[N+]=[N-])O[C@@H](n2ccc(N)nc2=O)[C@H](O)[C@@H]1O)C(=O)OCc1ccccc1`, in data set [1] (Huh-7, read-out: EC50), the EC50 is above 40 µM. Further, the CC50 in data set [2] (human, huh-7, read-out: CC50) is above 100 µM.

As to `C[C@H](NP(=O)(N[C@@H](C)C(=O)OCC(C)(C)C)OC[C@@]1(N=[N+]=[N-])O[C@@H](n2ccc(N)nc2=O)[C@H](O)[C@@H]1O)C(=O)OCC(C)(C)C`, the EC50 in data set [1] (Huh-7, read-out: EC50) is above 40 µM. In data set [2] (human, huh-7, read-out: CC50), the CC50 was found to be 72 µM.

Turning to `C[C@H](NP(=O)(N[C@@H](C)C(=O)OCc1ccccc1)OC[C@H]1O[C@@H](n2cnc(C(N)=O)n2)[C@H](O)[C@@H]1O)C(=O)OCc1ccccc1`, the EC50 in data set [1] (Huh-7, read-out: EC50) is above 100 µM. The CC50 in [2] (Homo sapiens, Huh-7, read-out: EC50 (the source's name)) is above 100 µM.

With `C[C@H](NP(=O)(N[C@@H](C)C(=O)OCC(C)(C)C)OC[C@H]1O[C@@H](n2cnc(C(N)=O)n2)[C@H](O)[C@@H]1O)C(=O)OCC(C)(C)C`, in data set [1] (Huh-7, read-out: ED50 (the source's name)), the EC50 is above 100 µM. For the same compound, in data set [2] (human, huh-7, read-out: ED50 (the source's name)), the CC50 was above 100 µM.

As usually defined, the IC50 is the concentration needed to halve the response being measured. With `Nc1nc(NC2CC2)c2ncn([C@H]3C=C[C@@H](CO)C3)c2n1` [ABACAVIR], the values for the EC50 in data set [3] and in data set [8] were 18 µM and 23 µM, respectively. Besides, the figures for the IC50 in data set [4], in [6] and in [7] were above 250 µM, above 250 µM and 170 µM, respectively. Further, the CC50 in data set [5] was above 250 µM.

`NC(=O)c1ncn([C@@H]2O[C@H](CO)[C@@H](O)[C@H]2O)c1N` [ACADESINE]: the EC50 in data set [9], in data set [10], in data set [13] and in [14] was above 100 µM throughout. Moreover, the IC50 is at least 250 µM in [4], at least 250 µM in [11], 210 µM in [6] and 165 µM in data set [7]. In addition, the MCC in data set [12] was above 100 µM.

In data set [12], `CCCCCc1ccc(-c2cc3cn([C@H]4C[C@H](O)[C@@H](CO)O4)c(=O)nc3o2)cc1` [CF1743] gave an MCC of at least 20 µM.

Consider `Cc1cn([C@H]2C=C[C@@H](CO)O2)c(=O)[nH]c1=O` [STAVUDINE], for which the IC50 in [15] was above 250 µM; in data set [16], above 250 µM; in [17] it was at least 250 µM; in [11] it was above 250 µM; in data set [18] it was 159 µM; in data set [7] it was above 250 µM. The EC50 in data set [3] worked out at 0.58 µM; in [8], 0.39 µM.

Regarding `Cc1cn([C@H]2C[C@H](N=[N+]=[N-])[C@@H](CO)O2)c(=O)[nH]c1=O` [ZIDOVUDINE], the EC50 is 0.067 µM in [3] and 0.012 µM in data set [8]. In addition, the CC50 in data set [5] was above 250 µM.
